The source of these data is ChEMBL document CHEMBL1155178, “Reactivity of isothiazolones and isothiazolone-1-oxides in the inhibition of the PCAF histone acetyltransferase” (Eur J Med Chem, 2009).

One data set concerns HepG2. The data set can be described thus: Growth inhibition of human HepG2 cells after 48 hrs by crystal violet assay. The format is functional, cell-based. To be noted: HepG2, 48 h. The method, boiled down: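 HEP G2 liver cancer cells grown in DMEM with 10% heat-inactivated FBS, penicillin and streptomycin at 37 °C, 5% CO2. Seeded at 5000 cells/well, grown 24 h, then exposed to inhibitors for 48 h. Fixed and stained with 1% crystal violet in 70% ethanol for 30 min, water-washed, solubilized in 1% SDS, read at 550 nm. Cell-free blank subtracted; untreated growth set to 100%. Each concentration tested 8-fold.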

Data set [1] can be described thus: Octanol-water partition coefficient, log P by HPLC analysis. The class given is physicochemical. The method, boiled down:
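log P determined from the analyte's peak area in each of the two layers.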

Data set [2] has as its target Histone acetyltransferase KAT2B (Homo sapiens, UniProt Q92831). The data set can be described thus: Inhibition of human recombinant histone acetyltransferase PCAF assessed as CoA-SH activity preincubated for 15 mins by CPM fluorescent assay.

Where only a bound is given, the exact number is not on record here.

In general, IC50 refers to the concentration that gives 50% inhibition. As a reminder, the logP is a log measure of how a compound divides between an organic and an aqueous phase. A higher logP goes with a more lipophilic compound.

Sequence of Histone acetyltransferase KAT2B (Q92831 whole entry): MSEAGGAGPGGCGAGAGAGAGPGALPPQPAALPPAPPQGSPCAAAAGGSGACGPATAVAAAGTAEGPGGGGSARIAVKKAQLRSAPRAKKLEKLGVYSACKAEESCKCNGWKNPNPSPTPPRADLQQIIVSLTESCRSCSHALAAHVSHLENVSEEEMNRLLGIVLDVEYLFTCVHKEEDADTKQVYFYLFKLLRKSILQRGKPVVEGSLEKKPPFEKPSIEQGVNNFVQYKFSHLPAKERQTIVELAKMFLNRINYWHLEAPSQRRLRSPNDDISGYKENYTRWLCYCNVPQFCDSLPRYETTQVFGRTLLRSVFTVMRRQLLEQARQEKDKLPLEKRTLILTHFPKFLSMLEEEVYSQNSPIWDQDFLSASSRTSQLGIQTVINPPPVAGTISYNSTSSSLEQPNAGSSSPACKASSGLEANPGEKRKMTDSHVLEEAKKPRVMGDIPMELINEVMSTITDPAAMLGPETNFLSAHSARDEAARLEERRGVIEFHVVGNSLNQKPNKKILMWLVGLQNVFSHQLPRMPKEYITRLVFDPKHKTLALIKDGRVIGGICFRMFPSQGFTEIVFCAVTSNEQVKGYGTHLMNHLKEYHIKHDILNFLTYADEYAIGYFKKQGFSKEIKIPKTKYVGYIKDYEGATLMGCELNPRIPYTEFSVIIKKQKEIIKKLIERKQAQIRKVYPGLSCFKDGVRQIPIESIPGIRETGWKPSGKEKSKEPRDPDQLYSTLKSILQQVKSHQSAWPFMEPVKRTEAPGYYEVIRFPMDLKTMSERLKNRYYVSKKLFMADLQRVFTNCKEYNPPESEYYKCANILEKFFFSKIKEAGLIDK

For the compound `COC(=O)CCn1sc(Cl)cc1=O`, the concentration for half-maximal inhibition (IC50) in the data set with HepG2 turned out to be 24 µM. The compound further showed a logP in data set [1] of 0.69. For the compound `CCn1sc(Cl)cc1=O`, in the data set on HepG2, half-maximal inhibition (IC50) was put at 12 µM. In turn, `COC(=O)CCn1c(=O)cc(Cl)[s+]1[O-]` (stereo unspecified) displayed an IC50 with HepG2 greater than 100 µM. The same compound returned a logP in data set [1] of 0.08. `CCn1sc(Cl)c(C)c1=O`: the figures for the half-maximal inhibitory concentration (IC50) (in the data set on HepG2; in data set [2]) were 9.1 µM and greater than 10 µM, respectively. Taken in the same sequence, the figures for `CCn1sc(Cl)c(Cl)c1=O` were 12 µM and 2.4 µM. `CCCCCCCCCCCCSc1cc(=O)n(C(C)(C)C)[s+]1[O-]` (stereo unspecified): the IC50 with HepG2 was greater than 50 µM; in data set [2] it was greater than 10 µM. Taken in the same sequence, the figures for `COC(=O)CCn1c(=O)c(C)c(Cl)[s+]1[O-]` (stereo unspecified) were greater than 100 µM and greater than 10 µM. Taken in the same sequence, the figures for `COC(=O)CCn1sc(Cl)c(C)c1=O` were 8.6 µM and greater than 10 µM.

In the case of `CCn1c(=O)cc(Cl)[s+]1[O-]` (stereo unspecified), the IC50 in the data set with HepG2 is greater than 100 µM; in data set [2], greater than 10 µM.

As to `COC(=O)CCn1sc(Cl)c(Cl)c1=O`, the values for the half-inhibitory concentration (IC50) (with HepG2; in data set [2]) were 16 µM and 2.6 µM, respectively. Turning to `COC(=O)CCn1c(=O)c(Cl)c(Cl)[s+]1[O-]` (stereo unspecified), the figures for the IC50 (in the data set with HepG2; in data set [2]) were greater than 100 µM and greater than 10 µM, respectively. Take `CC(C)(C)n1c(=O)cc(Cl)[s+]1[O-]` (stereo unspecified): the half-inhibitory concentration (IC50) in the data set on HepG2 was 27 µM; in data set [2], greater than 10 µM.

Consider `CCCCCCCCCCCCSc1cc(=O)n(CCC(=O)OC)[s+]1[O-]` (stereo unspecified), for which the IC50 in the data set with HepG2 is greater than 100 µM; in data set [2], greater than 10 µM. Taken in the same sequence, the figures for `CCn1c(=O)c(Cl)c(Cl)[s+]1[O-]` (stereo unspecified) were greater than 100 µM and greater than 10 µM. Consider `CCn1c(=O)c(C)c(Cl)[s+]1[O-]` (stereo unspecified), for which the 50% inhibitory concentration (IC50) in the data set with HepG2 was greater than 100 µM; in data set [2] it was greater than 10 µM. As for `CCCCCCCCCCCCSc1c(Cl)c(=O)n(CCC(=O)OC)[s+]1[O-]` (stereo unspecified), the half-maximal inhibitory concentration (IC50) with HepG2 was greater than 100 µM; in data set [2], greater than 10 µM.
